Assay results reported in ChEMBL document CHEMBL1124344, “5-Piperazinylalkyl-2(3H)-oxazolones with neuroleptic activity” (J Med Chem, 1989).

Legend:
Mus musculus [1] = experiment: Inhibition of spontaneous motor activity in mice, by administering perorally; type: functional; conditions: po
How it was run: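 Mice in groups of five were dosed orally with gum arabic suspensions at 10 mL/kg after an overnight fast, with a vehicle control group. Locomotion was counted for 10 min in a photocell activity cage, in at least two groups per dose. ED50, by probit analysis, is the dose giving 50% inhibition against controls.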

Mus musculus [2] = experiment: Inhibition of amphetamine-induced hypermobility in mice following p.o. administration.; type: functional; conditions: po
How it was run: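 Compounds were given orally to male mice (gum arabic suspension, 10 mL/kg, fasted) in groups of five. Amphetamine 4 mg/kg ip followed 30 min later. After another 10 min, motility was recorded for 15 min with a photocell actophotometer. ED50, by probit analysis, is the dose giving 50% reduction against controls.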

[3] = Lethal dose in mice (LD50) following i.p. dosing; type: toxicity, organism-based; conditions: mouse, in vivo, ip
How it was run: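 Acute toxicity tested in mice by the intraperitoneal route. LD50 is the dose killing 50% of treated mice, computed by Finney probit analysis; values are approximate.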

Rattus norvegicus [4] = experiment: Activity to evoke catalepsy in rats, by administering perorally at a dose 150 mg/kg; type: functional; conditions: route oral
How it was run: (§1)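 Rats fasted overnight and given oral doses in arabic gum suspension (10 mL/kg), 1 h before screening or 1 and 5 h before profile testing. Forelegs placed on a horizontal bar 7 cm high, three times at 5-min intervals. Immobility of at least 15 s counts as catalepsy. ED50 is the dose giving catalepsy in 50% of rats, by probit analysis. Parenthetical entries give the maximal dose and percent activity.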

Rattus norvegicus [5] = experiment: Antagonistic activity against apomorphine-induced stereotypy in rats, by administering perorally; type: functional; conditions: po
How it was run: (§2)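 Male rats fasted overnight and given oral doses in arabic gum suspension (10 mL/kg) 1 h, or 1 and 5 h, before challenge. Apomorphine 3 mg/kg iv, with stereotypy observed 20 min later. ED50 is the dose inhibiting stereotypy in 50% of rats, per Janssen's method. Parenthetical entries give the maximal dose and percent activity.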

Mus musculus [6] = experiment: Inhibition of spontaneous motor activity in mice, by administering perorally at a dose of 40 mg/kg; type: functional; conditions: route oral
How it was run: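 Mice fasted overnight, then dosed orally with compound (weighed as base) suspended in arabic gum, 10 mL/kg, with vehicle controls; 1 h pretreatment for screening tests, 1 or 5 h for others. Groups of five; locomotor activity counted 10 min in photocell activity cage, at least two groups per dose. ED50 = dose giving 50% inhibition versus controls, by probit analysis.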

Rattus norvegicus [7] = experiment: Activity to evoke catalepsy in rats, by administering perorally at a dose of 40 mg/kg; type: functional; conditions: route oral; how it was run: as §1
Rattus norvegicus [8] = experiment: Antagonistic activity against apomorphine-induced stereotypy in rats, by administering perorally at a dose of 40 mg/kg; type: functional; conditions: route oral; how it was run: as §2

| Compound | ED50 (Mus musculus [1]) | ED50 (Mus musculus [2]) | LD50 [3] | inhibition in vivo at 150 mg/kg (Rattus norvegicus [4]) | ED50 (Rattus norvegicus [5]) | inhibition in vivo at 40 mg/kg (Mus musculus [6]) | inhibition in vivo at 40 mg/kg (Rattus norvegicus [7]) | inhibition in vivo at 40 mg/kg (Rattus norvegicus [8]) |
| --- | --- | --- | --- | --- | --- | --- | --- | --- |
| CCn1c(-c2ccc(F)cc2)c(CCN2CCN(c3ccccc3)CC2)oc1=O | 15.4 mg/kg | 17 mg/kg | 750 mg/kg | 0% | 75 mg/kg | – | – | – |
| Oc1nc(-c2ccc(F)cc2)c(CCN2CCN(c3ccc(Cl)cc3Cl)CC2)o1 | – | 23.9 mg/kg | 1000 mg/kg | – | – | 45% | 0% | 0% |
